In PMC3564407 (The Febs Journal, 2012):
Square brackets hold non-standard residues; d marks the D form. Ends that are not written are not given here. Peptide text beside a SMILES is read from it. pGlu = O=C1CC[C@@H](C(=O)O)N1

Columns and labels:
[1] = target: T1, Drosophila melanogaster AnCE (Drosophila melanogaster, UniProt Q10714); assay: Inhibition of Ang I to Ang II conversion by AnCE; type: biochemical; settings: pH 7.5, read-out: % inhibition of the conversion of Ang I to Ang II
T1 sequence (Q10714 18-615): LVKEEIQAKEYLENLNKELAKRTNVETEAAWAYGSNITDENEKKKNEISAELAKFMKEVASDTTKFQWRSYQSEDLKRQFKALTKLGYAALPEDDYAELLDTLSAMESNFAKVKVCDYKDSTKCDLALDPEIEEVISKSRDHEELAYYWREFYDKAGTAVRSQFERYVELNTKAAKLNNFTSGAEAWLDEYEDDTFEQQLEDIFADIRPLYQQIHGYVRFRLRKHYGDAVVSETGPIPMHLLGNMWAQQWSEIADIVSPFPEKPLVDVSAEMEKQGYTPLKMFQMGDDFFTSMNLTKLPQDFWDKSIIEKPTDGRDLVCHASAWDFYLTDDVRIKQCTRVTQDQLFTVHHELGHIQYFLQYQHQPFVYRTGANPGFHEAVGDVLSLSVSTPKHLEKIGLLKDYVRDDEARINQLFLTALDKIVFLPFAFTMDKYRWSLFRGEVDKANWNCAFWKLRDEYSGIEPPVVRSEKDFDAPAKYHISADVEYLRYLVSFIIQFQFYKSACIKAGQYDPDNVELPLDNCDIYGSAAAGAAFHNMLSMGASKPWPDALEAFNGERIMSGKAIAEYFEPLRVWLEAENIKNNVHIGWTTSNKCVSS
How it was run: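 Recombinant D. melanogaster AnCE expressed in P. pastoris and purified by hydrophobic interaction and size-exclusion chromatography; diluted to 250 ng·μL−1 in reaction buffer containing 0.1 mg·mL−1 BSA. Reaction buffer is 0.1 m Hepes pH 7.5, 10 μm ZnSO4, 0.15 m NaCl, with Ang I (100 μm final) as substrate. Ang I consumption was quantified by HPLC-UV at 214 nm without and with 100 μm (initial) Ang II.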

[2] = target: T1, Drosophila melanogaster AnCE; assay: Inhibition of AnCE with Abz-YRK; type: biochemical
ACE N- and C-domains = settings: mice; ref [7],[8]; cited from earlier work
[3] = target: T1, Drosophila melanogaster AnCE; settings: ref [17]; cited from earlier work
ACE N-domain = settings: ref [9],[10]; cited from earlier work

CC[C@H](C)[C@H](NC(=O)[C@H](Cc1ccc(O)cc1)NC(=O)[C@@H](NC(=O)[C@H](CCCNC(=N)N)NC(=O)[C@@H](N)CC(=O)O)C(C)C)C(=O)N[C@@H](Cc1c[nH]cn1)C(=O)N1CCC[C@H]1C(=O)N[C@@H](Cc1ccccc1)C(=O)O [Ang II, angiotensin II] showed an inhibition at 100 µM [1] of 73%.

Work on CC[C@H](C)[C@H](NC(=O)[C@H](CCCCN)NC(=O)[C@@H]1CCCN1C(=O)[C@H](CCCNC(=N)N)NC(=O)[C@@H]1CCCN1C(=O)[C@@H]1CCCN1C(=O)[C@H](CC(C)C)NC(=O)CNC(=O)[C@@H]1CCC(=O)N1)C(=O)N1CCC[C@H]1C(=O)N1CCC[C@H]1C(=O)O [BPPb, bradykinin-potentiating peptide-b] ([pGlu]GLPPRPKIPP-OH) yielded a Ki [2] of 107 µM.

In the case of DRVYIHPFHL [Ang I, angiotensin I], the “in vivo conversion to Ang II by ACE domain” value (ACE N- and C-domains) is listed as “the C-domain is primarily responsible” and the “cleavage by AnCE” value [3] is listed as “converts Ang I to Ang II”.

In the case of N-acetyl Ser–Asp–Lys–Pro, the “degradation by ACE domain” value (ACE N-domain) is given as “the N-domain is solely responsible”.

For RPPGFSPFR [BK, bradykinin], the “cleavage efficiency by ACE domains” value (ACE N- and C-domains) is given as “cleaved with similar efficiency by both domains” and the “cleavage by AnCE” value [3] is given as “inactivates BK”.
